Screening data: PubChem BioAssay, Broad Institute
CDK5 p35 inh = inhibitors of human CDK5/p35 kinase | Q00535+Q15078 | Recombinant CDK5/p35, ADP-Glo luminescence, 60 min | inhibition, % at 10 µM | 330,000 compounds, 0.01% hits | AID 488839;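 active means highest replicate inhibition of at least 50% and at least 75% of replicates reaching 50%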;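 further: plate controls were DMSO neutral control for no effect and GW8510 at 10 µM for full effect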
GSK3beta inhib = blocks human GSK3beta kinase activity. GST-GSK3beta kinase, ADP-Glo luminescence, 60 min; hits give low values. 300,000 compounds, 0.038% hits. P49841. AID 2097. activity score (negative = inhibition), % at 10 µM;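 active means more than half of replicate wells score below -50%, meaning over 50% inhibition versus plate controls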;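 further: 0% = median DMSO wells and -100% = median GW8510 positive control wells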
Target sequence (P49841 whole entry, looked up): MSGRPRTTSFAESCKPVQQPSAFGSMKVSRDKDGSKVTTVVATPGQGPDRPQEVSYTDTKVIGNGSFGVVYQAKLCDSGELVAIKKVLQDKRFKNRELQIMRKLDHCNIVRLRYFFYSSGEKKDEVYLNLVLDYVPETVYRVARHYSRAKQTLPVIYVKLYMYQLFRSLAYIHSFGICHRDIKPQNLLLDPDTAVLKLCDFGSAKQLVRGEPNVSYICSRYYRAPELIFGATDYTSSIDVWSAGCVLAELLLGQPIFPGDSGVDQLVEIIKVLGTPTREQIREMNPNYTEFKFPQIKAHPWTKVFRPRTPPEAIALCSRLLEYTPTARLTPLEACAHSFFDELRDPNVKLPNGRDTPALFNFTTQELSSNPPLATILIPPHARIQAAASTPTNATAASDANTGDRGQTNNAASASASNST
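Test system: GST-fused GSK3beta enzyme, cell-free | Quantity: 1.6 ng GST-GSK3beta enzyme per well | Reagent: 25 µM ATP with peptide substrate | Schedule: 60 min enzyme reaction, room temperature | Signal: Luminescent ADP-Glo measurement of ADP formed | Read-out basis: Score relative to plate controls | Control set: DMSO and 20 µM GW8510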
DYRK1A inh = inhibitors of rat Dyrk1A kinase; Q63470; ADP-Glo luminescence, NFATc1 peptide; inhibition, % at 12.5 µM; 310,000 compounds, 0.43% hits; AID 504441; in the data active means inhibition above about 50%;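 further: plate controls were vehicle with enzyme for no effect and no enzyme for full effect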
GSK3A inh = blocks human GSK-3 alpha kinase | ADP-Glo luminescence, 60 min | P49840 | 320,000 compounds, 0.1% hits | inhibition, % at 10 µM;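 active means more than half of replicates show inhibition above 20%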;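 further: GST-tagged GSK-3 alpha with peptide substrate and 25 µM ATP; 0% = DMSO neutral wells and 100% = GW8510 positive control wells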
STK33 inh = blocks human STK33 kinase activity; Q9BYT3; purified STK33, MBP phosphorylation, ADP-Glo luminescence; inhibition, % at 10 µM; 320,000 compounds, 0.073% hits;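 active means inhibition at or above 25%, using the most active replicate where run in duplicate; inactive means inhibition below 25%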
Dyrk1A artifact = ADP-Glo luciferase interference, Dyrk1A counter-screen. shares compounds with DYRK1A inh. ADP-Glo luciferase artifact assay, no Dyrk1A, luminescence. AC50, µM (doses to about 12 µM), inactives show at the top dose activity change, negative = inhibition. 1,300 tested, under 10 active. AID 588348;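 active means fitted half-maximal dose AC50 no more than ten times the top valid tested dose, with luminescence dropping as dose rises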
Numbers without * were called inactive; . = no result given. Only a selection was taken, and hits are over-represented in it overall.

SMILES | CDK5 p35 inh | GSK3beta inhib | DYRK1A inh | GSK3A inh | STK33 inh | Dyrk1A artifact
COc1ccccc1C(=O)Nc1nc(-c2ccc3c(c2)OCCO3)cs1 | 0 | 0 | 24 | -1 | -1 | .
CCc1nc(Nc2ccncc2)c2oc3ccccc3c2n1 | -1 | 2 | 13 | 0 | 1 | .
Nc1nc(N)c2c(ccc3nccc32)[nH]1 | 3 | -2 | 55* | 0 | 1 | 8%
O=C(Nc1ccc(Cl)cc1)c1csc(-c2ccncc2)n1 | 4 | -4 | 51* | -1 | 2 | 11%
O=C(COC(=O)c1cccs1)c1ccc2ccccc2c1 | 1 | 1 | 51* | 5 | 0 | 7%
CNC[C@H]1Oc2c(NS(=O)(=O)c3ccccc3)cccc2C(=O)N([C@H](C)CO)C[C@@H]1C | -1 | . | 9 | 1 | 1 | .
Cc1cc([N+](=O)[O-])nn1Cc1ccccc1F | 0 | 2 | 51* | -3 | 0 | 12%
CCn1c2ccccc2c2nc3ccccc3nc21 | 1 | 2 | 1 | 2 | 3 | .
CS(=O)(=O)Nc1ccc(-c2ccc(/C=C3\SC(N)=NC3=O)o2)cc1 | 5 | 0 | 84* | 55* | -1 | 10%
CCC(=O)Nc1c(C#N)c2nc3ccccc3nc2n1-c1ccccc1C | -1 | -5 | 55* | 14 | 0 | 8%
CN1CCCC1CCNc1ccc2c(=O)c3ccccc3oc2c1 (stereo not drawn) | 0 | 2 | 16 | 7 | 13 | .
CC1(C)CC(=O)C2=C(C1)OC1OC(=O)CC21C (stereo not drawn) | -1 | 0 | 2 | 0 | -3 | .
COc1ccc(Cl)cc1S(=O)(=O)N1CCC(C(=O)NCCC2=CCCCC2)CC1 | 0 | 3 | -5 | 4 | -1 | .
COc1ccc2nc3c(cc2c1)c(NC(=O)C1CCCO1)nn3CC(C)C (stereo not drawn) | 28 | -88* | 79* | 99* | 1 | 10%
O=[N+]([O-])c1ccc(O)c(/C=N/n2c(-c3ccccc3)n[nH]c2=S)c1 | 9 | -3 | 57* | 28 | 6 | 7%
CC(C)C[C@H]1COCCS(=O)(=O)N1Cc1cccc(Cl)c1 | 1 | -7 | 51* | 6 | 0 | 8%
CC(C)c1ccc(/C=C/C(=O)Nc2nc3ccc([N+](=O)[O-])cc3s2)cc1 | 0 | 2 | 24 | -3 | -1 | .
CCOC(=O)C1CCN(C(=O)c2ccccc2NC(=O)C2=C(C)OCCS2)CC1 | . | 2 | . | -1 | -1 | .
CC(C)c1nnc(NC(=O)Cn2nc(-c3ccc4c(c3)OCCO4)ccc2=O)s1 | 0 | 1 | 58* | -2 | -2 | 7%
CC[C@]12c3[nH]c4cc(CCC(=O)N(C)C)ccc4c3CCN1C(=O)[C@@H](CC(=O)NCCCn1ccnc1)C[C@@H]2C(=O)N1CCN(C(=O)c2ccco2)CC1 | 4 | . | -2 | . | . | .
O=C(COc1ccccc1C(=O)O)Nc1nc2ccc([N+](=O)[O-])cc2s1 | -1 | -1 | 23 | 2 | 2 | .
COc1ccc2c(Cl)c(C(=O)N/N=C3\CCCC(=O)C3)sc2c1 | -1 | 1 | 81* | 4 | 1 | 11%
COCCCN(C(C)=O)c1nc(-c2ccc(OC)cc2)cs1 | -3 | -4 | 76* | 0 | -1 | 7%
COCCCNc1nc(N)c([N+](=O)[O-])c(Nc2cc(OC)ccc2OC)n1 | 0 | 2 | 1 | 11 | -1 | .
CC1(C(=O)OCC(=O)NCCNC(=O)COC(=O)C2(C)CC2(Cl)Cl)CC1(Cl)Cl (stereo not drawn) | -2 | -6 | . | 0 | 0 | .
SMILES | CDK5 p35 inh | GSK3beta inhib | DYRK1A inh | GSK3A inh | STK33 inh | Dyrk1A artifact
COc1ccc(O)c(-c2cc(-c3ccccc3Cl)[nH]n2)c1 | 2 | -2 | 53* | -1 | -3 | 8%
O=c1[nH]c(Nc2ccccc2Cl)cc2ccccc12 | -1 | -2 | 9 | -2 | -1 | .
N#CC1(NC(=O)COC(=O)c2cc(=O)[nH]c3ccccc23)CCCCC1 | -3 | 1 | . | 1 | -2 | .
c1csc(C2=Nn3c(nnc3-c3ccncc3)SC2)c1 | 1 | -26 | 31 | 87* | 4 | .
CCN(CC)c1ccc(/C=C2/C(=O)c3ccc(C(=O)O)cc3C2=O)cc1 | 6 | . | 4 | 23 | 78* | .
Cc1ccc2c(c1)N(CC(=O)NC1CCCCC1)C(=O)c1cccnc1O2 | -1 | 2 | 58* | . | . | 6%
Clc1ccc(/C=N/Nc2ncnc3nc[nH]c23)cc1 | 11 | -36 | 14 | 61* | 6 | .
